Two compounds from ChEMBL document CHEMBL1151917, “Dysideamine, a new sesquiterpene aminoquinone, protects hippocampal neuronal cells against iodoacetic acid-induced cell death” (Bioorg Med Chem, 2009) can be followed below.

Data set [1] relates to HT-22. As to the kind of experiment: Neuroprotective activity against iodoacetic acid-induced cell death in mouse HT22 cells assessed as survival at 10 uM treated 2 hrs after iodoacetic acid challenge measured after 20 hrs by MTT colorimetric assay. The data set is classed as functional. The following applies: read-out: Survival. The method, boiled down:
(§1)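 HT22 cells in DMEM/10% FBS, 5 × 10^3 cells/well, held 24 h at 37 °C under 5% CO2. Switched to DMEM/7.5% FBS with 20 µM iodoacetic acid for 2 h. Medium then replaced with fresh DMEM/10% FBS and compound added in EtOH. After a further 20 h, viability was read by MTT. Mean ± SEM, n = 3.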
On the technique in general: Tetrazolium assays rely on reduction of a dye to a coloured formazan, in cell work by metabolically active cells.

Data set [2] deals with N2a. As to the kind of experiment: Induction of neuronal differentiation in mouse Neuro2a cells assessed as increase in acetylcholinesterase activity at 10 uM after 48 hrs by colorimetrically. The data set is classed as functional, cell-based. The method, boiled down: (§2)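 After 48 h treatment of Neuro 2A cells, AChE production was measured per 5 × 10^4 cells. Read-out was the colorimetric rate of acetylthiocholine hydrolysis.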

Data set [3] can be described thus: Cytotoxicity against mouse Neuro2a cells at 10 uM. It counts as cell-based. The settings on record: n2a.
Data set [4] deals with HT-22. As to the kind of experiment: Neuroprotective activity in mouse HT22 cells assessed as inhibition of iodoacetic acid-induced intracellular ROS production at 10 uM treated 2 hrs after iodoacetic acid challenge. The data set is classed as functional, cell-based. In short, it runs like this:
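HT22 cells at 5 × 10^4 cells/well were cultured 24 h, then given 20 µM iodoacetic acid in DMEM/7.5% FBS for 2 h. Cells went to normal growth medium with compound (10 µM) in EtOH. At the indicated times they were washed and loaded with 10 µM DCFH-DA in serum-free medium for 20 min in the dark. After a second wash, fluorescence was read at ex 485/em 530 nm.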

The test system of data set [5] is N2a. Kind of data set: Induction of neuronal differentiation in mouse Neuro2a cells assessed as increase in acetylcholinesterase activity at 3 uM after 48 hrs by colorimetrically. The data set is classed as functional, cell-based. In short, it runs like this:
as §2

The subject of data set [6] is HT-22. Kind of data set: Neuroprotective activity against iodoacetic acid-induced intracellular ATP depletion in mouse HT22 cells assessed as recovery of ATP treated 2 hrs after iodoacetic acid challenge after 4 to 8 hrs. The data set is classed as functional, cell-based. In short, it runs like this:
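HT22 cells at 5 × 10^3 cells/well were exposed to […] for 2 h in DMEM/7.5% FBS. They were then moved to normal growth medium, with or without compound, for the indicated times. Intracellular ATP was read by CellTiter-Glo luminescence. Mean ± SEM, n = 3.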

Data set [7] deals with N2a. Kind of data set: Induction of neurite out growth in mouse Neuro2a cells assessed as increase in percent of cells with outgrowth at 10 uM after 48 hrs by phase contrast microscopy. The data set is classed as functional. The method, boiled down: (§3)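 Neuro 2A cells in DMEM/10% FBS, seeded at 1 × 10^4 cells per well and grown 24 h. Medium renewed, then compound added in EtOH and cells held 48 h. Scored by phase contrast microscopy: neurite-bearing means processes longer than the cell body diameter. Percent of neurite-bearing cells counted from at least 300 cells in photomicrographs of representative-density areas.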

For data set [8], the system named is HT-22. Kind of data set: Neuroprotective activity against iodoacetic acid-induced cell death in mouse HT22 cells assessed as survival treated 2 hrs after iodoacetic acid challenge measured after 20 hrs by MTT colorimetric assay. The data set is classed as functional, cell-based. In short, it runs like this: as §1
Data set [9] deals with N2a. Kind of data set: Induction of neurite out growth in mouse Neuro2a cells assessed as increase in percent of cells with outgrowth at 3 uM after 48 hrs by phase contrast microscopy. The data set is classed as functional. The method, boiled down: as §3

Structures are written as SMILES. Activity calls are given as the source filed them. The rule behind the calls is not given here.

In the case of `COC1=CC(=O)C(O)=C(C[C@@]2(C)CC[C@]3(C)C(C)=CCC[C@H]3[C@H]2C)C1=O` [BOLINAQUINONE], the viability at 10 µM with HT-22 [1] is 57%.
As to `CC1=CCC[C@H]2[C@@H](C)[C@@](C)(CC3=C(O)C(=O)C=C(N)C3=O)CC[C@]12C` [DYSIDEAMINE], the viability at 10 µM in the data set on HT-22 [1] is 43%. In addition, the result in the data set on N2a [2], in the data set with HT-22 [4], with N2a [5] and in the data set on HT-22 [6] was Active. For the same compound, the Activity result in [3] was “Non-toxic”; in the data set with N2a [7], 25%; in the data set on HT-22 [8] it was “Dose-dependent effect”; with N2a [9] it was 40%.
